This note sets out measurements from ChEMBL document CHEMBL1125769 (J Med Chem, 1991).

As usually defined, the pA2 is the negative logarithm of the molar antagonist concentration that doubles the agonist concentration needed for the same response. A high value points to higher antagonist potency.

Where “and” joins values, the source holds several entries; their conditions need not be identical. Identical values can stand only once. Square brackets hold non-standard residues; d marks the D form. Peptide text beside a SMILES is read from it. NMeA = CN[C@@H](C)C(=O)O; Ac5c = NC1(C(=O)O)CCCC1; Aib = CC(C)(N)C(=O)O; Sar = CNCC(=O)O Bounds are passed on as bounds.

Experiment [1] concerns the target T1, Angiotensin II receptor (Rattus norvegicus) (UniProt P29089+P25095+P35351). Kind of experiment: In vivo agonist activity expressed as percent activity relative to angiotensin II in rat blood pressure assay. Type of experiment: functional, organism-based. The method, boiled down:
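Rat blood pressure (pressor) assay in vivo, after Regoli et al.; ANG II-like activity given as percent activity relative to ANG II; n = 5.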

Experiment [2] deals with T1, Angiotensin II receptor (Rattus norvegicus). Kind of experiment: In vitro agonist activity relative to angiotensin II measured in rabbit aorta strip assay. Type of experiment: functional, tissue-based.
Experiment [3] concerns the target T2, Angiotensin II receptor (Rattus norvegicus, UniProt P29089+P25095+P35351).
T2 sequence (P29089 whole entry): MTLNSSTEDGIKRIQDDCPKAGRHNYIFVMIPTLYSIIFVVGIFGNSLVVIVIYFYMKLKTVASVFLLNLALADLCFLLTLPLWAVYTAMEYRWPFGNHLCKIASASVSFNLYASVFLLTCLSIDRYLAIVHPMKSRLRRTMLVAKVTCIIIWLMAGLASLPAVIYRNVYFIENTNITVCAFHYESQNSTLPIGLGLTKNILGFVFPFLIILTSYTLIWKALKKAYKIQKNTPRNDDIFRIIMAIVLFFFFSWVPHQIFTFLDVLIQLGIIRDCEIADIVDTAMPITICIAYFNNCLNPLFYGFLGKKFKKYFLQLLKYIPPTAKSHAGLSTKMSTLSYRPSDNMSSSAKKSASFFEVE
T2 sequence (P25095 whole entry): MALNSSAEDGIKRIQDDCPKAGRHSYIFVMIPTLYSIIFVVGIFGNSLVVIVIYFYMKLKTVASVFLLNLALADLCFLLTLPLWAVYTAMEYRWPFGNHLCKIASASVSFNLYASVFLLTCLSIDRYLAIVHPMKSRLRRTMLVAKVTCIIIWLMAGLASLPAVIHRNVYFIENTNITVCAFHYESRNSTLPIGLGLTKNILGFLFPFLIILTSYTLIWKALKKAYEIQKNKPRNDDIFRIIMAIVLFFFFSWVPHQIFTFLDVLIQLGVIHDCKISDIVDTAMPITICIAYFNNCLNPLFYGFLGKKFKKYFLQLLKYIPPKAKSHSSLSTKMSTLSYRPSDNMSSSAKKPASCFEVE
T2 sequence (P35351 whole entry): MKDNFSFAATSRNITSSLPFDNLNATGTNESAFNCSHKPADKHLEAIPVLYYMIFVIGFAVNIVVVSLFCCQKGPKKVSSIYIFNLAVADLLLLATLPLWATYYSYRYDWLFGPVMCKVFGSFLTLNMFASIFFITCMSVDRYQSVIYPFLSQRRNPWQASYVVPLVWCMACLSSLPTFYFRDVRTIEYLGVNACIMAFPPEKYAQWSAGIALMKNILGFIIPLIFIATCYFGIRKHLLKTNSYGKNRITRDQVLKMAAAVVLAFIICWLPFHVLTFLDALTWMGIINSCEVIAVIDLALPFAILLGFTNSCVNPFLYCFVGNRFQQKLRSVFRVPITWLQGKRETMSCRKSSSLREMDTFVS
Kind of experiment: In vitro antagonist activity (ANG II like) expressed as percent activity relative to ANG II in rabbit aorta strip assay. Type of experiment: functional, tissue-based.

In experiment [4] the target is T1, Angiotensin II receptor (Rattus norvegicus). Kind of experiment: In vivo antagonist activity (ANG II like) expressed by blood pressure increase (mHg) produced by […] iv injection of compound in rats. Type of experiment: functional, organism-based. In outline: (§1)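 Rat blood pressure assay after Regoli et al.; residual ANG II-like activity read as mmHg rise in blood pressure following a one microgram intravenous bolus of compound; n = 5.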

The subject of experiment [5] is Rattus norvegicus. Kind of experiment: In vivo antagonist activity (ANG II like) expressed as blood pressure increase […] produced by […] iv injection of compound in rats. The class given is functional. The method, boiled down:
as §1

For experiment [6], the species on record is Oryctolagus cuniculus. Kind of experiment: In vitro agonist activity expressed as percent activity relative to ANG II was measured in rabbit aorta strip assay. Type of experiment: functional.
The test system of experiment [7] is Rattus norvegicus. Kind of experiment: in vivo antagonist activity (ANG II like) is expressed by blood pressure increase (mHg) produced by […] iv injection of compound in rats. The class given is functional. The method, boiled down:
as §1

For experiment [8], the species on record is Rattus norvegicus. Kind of experiment: In vitro antagonist activity expressed as pA2 was measured in rat uterus.

In the case of `CNCC(=O)N[C@@H](CCCN=C(N)N)C(=O)N[C@H](C(=O)N[C@@H](Cc1ccc(O)cc1)C(=O)N1CSC(C)(C)[C@@H]1C(=O)N[C@@H](Cc1c[nH]cn1)C(=O)N1CCC[C@H]1C(=O)N[C@@H](Cc1ccccc1)C(=O)O)C(C)C`, the values for the Activity in experiment [1] and in experiment [2] were 100% and 250%, respectively.

With `CC[C@@H](C)[C@@H](NC(=O)[C@H](Cc1ccc(O)cc1)NC(=O)[C@H](C)N(C)C(=O)[C@H](CCCN=C(N)N)NC(=O)CNC)C(=O)N[C@@H](Cc1c[nH]cn1)C(=O)N1CCC[C@H]1C(=O)NC(Cc1ccccc1)C(=O)O` (stereo in doubt), the Activity worked out at 10% in experiment [1] and 0% in experiment [2]. The compound also displayed a pA2 in experiment [3] of less than 6. Also, the ID50 (ng min-1 rat-1) in experiment [4] came to 100.

Take `CC[C@H](C)[C@H](NC(=O)[C@@H]1CCCN1C(=O)[C@H](Cc1c[nH]cn1)NC(=O)[C@@H](NC(=O)[C@H](Cc1ccc(O)cc1)NC(=O)[C@H](C)NC(=O)[C@H](CCCN=C(N)N)NC(=O)CNC)[C@@H](C)CC)C(=O)O` (H-[Sar]RAYIHPI-OH): the figures for the Activity in experiment [1] and in experiment [2] were 7.5% and 0%, respectively. Besides, in experiment [3], the pA2 came to 8.3. This compound returned an ID50 (ng min-1 rat-1) in experiment [4] of 25.

In the case of `CC[C@H](C)[C@H](NC(=O)[C@H](Cc1ccc(O)cc1)NC(=O)C1(NC(=O)[C@H](CCCN=C(N)N)NC(=O)[C@@H](N)CC(=O)O)CCCC1)C(=O)N[C@@H](Cc1c[nH]cn1)C(=O)N1CCC[C@H]1C(=O)N[C@@H](Cc1ccccc1)C(=O)O` (H-DR[Ac5c]YIHPF-OH), in experiment [1], the Activity worked out at 2%.

`CC[C@H](C)[C@H](NC(=O)[C@H](Cc1ccc(O)cc1)NC(=O)[C@@H](NC(=O)[C@H](CCCN=C(N)N)NC(=O)CNC)C(C)C)C(=O)N[C@@H](Cc1c[nH]cn1)C(=O)N1CCC[C@H]1C(=O)N[C@@H](C)C(=O)O`: the Activity is 15.1% and 10% in experiment [1]; 0.5% in experiment [2]; 0% in experiment [6]. Further, the ID50 in experiment [5] was 7.92 ng min-1 rat-1 and 15 ng min-1 rat-1.

Turning to `CC[C@H](C)[C@H](NC(=O)[C@@H]1CSCN1C(=O)[C@H](Cc1c[nH]cn1)NC(=O)[C@@H](NC(=O)[C@H](Cc1ccc(O)cc1)NC(=O)[C@@H](NC(=O)[C@H](CCCN=C(N)N)NC(=O)CNC)C(C)C)[C@@H](C)CC)C(=O)O`, the ID50 in experiment [7] was determined as 12.5 ng min-1 rat-1. The same compound had a pA2 in experiment [8] of 7.2.

As for `CC[C@H](C)[C@H](NC(=O)[C@H](Cc1ccc(O)cc1)NC(=O)[C@H](C)NC(=O)[C@H](CCCN=C(N)N)NC(=O)[C@@H](N)CC(=O)O)C(=O)N[C@@H](Cc1c[nH]cn1)C(=O)N1CCC[C@H]1C(=O)N[C@@H](Cc1ccccc1)C(=O)O` (H-DRAYIHPF-OH), the Activity in experiment [1] worked out at 80.5%.

In experiment [1], `CC[C@H](C)[C@H](NC(=O)[C@H](Cc1ccc(O)cc1)NC(=O)C(C)(C)NC(=O)[C@H](CCCN=C(N)N)NC(=O)[C@@H](N)CC(=O)O)C(=O)N[C@@H](Cc1c[nH]cn1)C(=O)N1CCC[C@H]1C(=O)N[C@@H](Cc1ccccc1)C(=O)O` (H-DR[Aib]YIHPF-OH) registered an Activity of 1%.

In experiment [3], `CC[C@H](C)[C@H](NC(=O)[C@H](C)N(C)C(=O)[C@H](Cc1c[nH]cn1)NC(=O)[C@@H](NC(=O)[C@H](Cc1ccc(O)cc1)NC(=O)[C@@H](NC(=O)[C@H](CCCN=C(N)N)NC(=O)CNC)C(C)C)[C@@H](C)CC)C(=O)O` (H-[Sar]RVYIH[NMeA]I-OH) registered a pA2 of 8.4. Further, in experiment [4], the ID50 (ng min-1 rat-1) was found to be 20. The compound further had an Activity in experiment [2] of 0%.

Turning to `CC[C@H](C)[C@H](NC(=O)[C@@H]1CCCN1C(=O)[C@H](Cc1c[nH]cn1)NC(=O)[C@@H](NC(=O)[C@H](Cc1ccc(O)cc1)NC(=O)C(C)(C)NC(=O)[C@H](CCCN=C(N)N)NC(=O)CNC)[C@@H](C)CC)C(=O)O` (H-[Sar]R[Aib]YIHPI-OH), the values for the Activity in experiment [1] and in experiment [2] were 3% and 0%, respectively. Besides, the pA2 in experiment [3] is reported as 7. Besides, in experiment [4], the ID50 (ng min-1 rat-1) is 50.

As for `CC(C)[C@H](NC(=O)[C@H](Cc1ccc(O)cc1)NC(=O)C1(NC(=O)[C@H](CCCN=C(N)N)NC(=O)[C@@H](N)CC(=O)O)CCCC1)C(=O)N[C@@H](Cc1c[nH]cn1)C(=O)N(C)[C@@H](C)C(=O)N[C@@H](Cc1ccccc1)C(=O)O` (H-DR[Ac5c]YVH[NMeA]F-OH), the Activity in experiment [1] is 22%.

`CC[C@H](C)[C@H](NC(=O)[C@H](Cc1ccc(O)cc1)NC(=O)[C@@H](NC(=O)[C@H](CCCN=C(N)N)NC(=O)CNC)C(C)C)C(=O)N[C@@H](Cc1c[nH]cn1)C(=O)N1CCC[C@H]1C(=O)N[C@@H](Cc1ccccc1)C(=O)O`: the Activity was determined as 125% in experiment [1] and 180% in experiment [2].

For the compound `CC(C)[C@H](NC(=O)[C@H](Cc1ccc(O)cc1)NC(=O)C1(NC(=O)[C@H](CCCN=C(N)N)NC(=O)[C@@H](N)CC(=O)O)CCCC1)C(=O)N[C@@H](Cc1c[nH]cn1)C(=O)NC(C)(C)C(=O)N[C@@H](Cc1ccccc1)C(=O)O` (H-DR[Ac5c]YVH[Aib]F-OH), the Activity in experiment [1] was determined as 1%.

Turning to `CC[C@H](C)[C@H](NC(=O)[C@@H]1CCCN1C(=O)[C@H](Cc1c[nH]cn1)NC(=O)[C@@H]1CCCN1C(=O)[C@H](Cc1ccc(O)cc1)NC(=O)[C@@H](NC(=O)[C@H](CCCN=C(N)N)NC(=O)CNC)C(C)C)C(=O)O` (H-[Sar]RVYPHPI-OH), in experiment [3], the pA2 is listed as 8.7. In experiment [4], this compound had an ID50 (ng min-1 rat-1) of 20. In experiment [2], the Activity amounted to 0%.

Regarding `CC[C@H](C)[C@H](NC(=O)[C@@H]1CCCN1C(=O)[C@H](Cc1c[nH]cn1)NC(=O)[C@@H](NC(=O)[C@H](Cc1ccc(O)cc1)NC(=O)[C@H](C)N(C)C(=O)[C@H](CCCN=C(N)N)NC(=O)CNC)[C@@H](C)CC)C(=O)O` (H-[Sar]R[NMeA]YIHPI-OH), in experiment [3], the pA2 came to 8.9. The ID50 (ng min-1 rat-1) in experiment [4] came to 25. Besides, in experiment [2], the Activity is 0%.

Turning to `CC[C@H](C)[C@H](NC(=O)[C@H](Cc1ccc(O)cc1)NC(=O)[C@@H](NC(=O)[C@H](CCCN=C(N)N)NC(=O)CNC)C(C)C)C(=O)N[C@@H](Cc1c[nH]cn1)C(=O)N1CCC[C@H]1C(=O)N[C@H](Cc1ccccc1)C(=O)O`, the pA2 in experiment [3] amounted to 9. Besides, the ID50 (ng min-1 rat-1) in experiment [4] worked out at 12.5. Besides, in experiment [2], the Activity was 0%.

`CC(C)[C@H](NC(=O)[C@H](Cc1ccc(O)cc1)NC(=O)C1(NC(=O)[C@H](CCCN=C(N)N)NC(=O)[C@@H](N)CC(=O)O)CCCC1)C(=O)N[C@@H](Cc1c[nH]cn1)C(=O)NC1(C(=O)N[C@@H](Cc2ccccc2)C(=O)O)CCCC1` (H-DR[Ac5c]YVH[Ac5c]F-OH): the Activity in experiment [1] worked out at 1.5%.

For the compound `CC[C@H](C)[C@H](NC(=O)[C@H](Cc1ccc(O)cc1)NC(=O)[C@@H]1CCCN1C(=O)[C@H](CCCN=C(N)N)NC(=O)[C@@H](N)CC(=O)O)C(=O)N[C@@H](Cc1c[nH]cn1)C(=O)N1CCC[C@H]1C(=O)N[C@@H](Cc1ccccc1)C(=O)O` (H-DRPYIHPF-OH), in experiment [1], the Activity was found to be 53%.
